This is an account of results in ChEMBL document CHEMBL1133729, “Design, synthesis, and structure-activity relationships of phthalimide-phenylpiperazines: a novel series of potent and selective alpha(1)(a)-adrenergic receptor antagonists” (J Med Chem, 2000).

The species entered for data set [1] is Rattus norvegicus. The data set can be described thus: Antagonist dissociation equilibrium constant was tested against rat prosta contraction. The data set is classed as functional. In outline:
(§1)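 Isolated Long Evans male rat (275 ± 25 g) abdominal aortic strips (3-4 mm wide) or prostate strips (8-10 mm x 1-2 mm), 2 g resting tension, modified Krebs at 37 °C, 95% O2/5% CO2, pH 7.4, 60 min equilibration; isometric tension.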

For data set [2], the species on record is Rattus norvegicus. The data set can be described thus: Antagonist dissociation equilibrium constant was tested against rat aorta contraction. The format is functional. A digest of the protocol: as §1
The nature of data set [3]: Ratio of rat aorta KB to rat prostate KB. The data set is classed as functional. A digest of the protocol: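 Long Evans male rats (275 ± 25 g); aortic and prostate strips at 2 g resting tension in modified Krebs, 37 °C, 95% O2/5% CO2, pH 7.4, isometric recording. Cumulative NE curves (0.001–100 μM), repeated after 5 min with one of three antagonist concentrations. KB = [B]/(CR − 1) from EC50 shifts; value is aorta KB divided by prostate KB.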

Data set [4] has as its target Adrenergic receptors; alpha-1 A & B (Homo sapiens) (UniProt P35348+P35368). The data set can be described thus: Ratio of binding affinity towards Alpha1b to Alpha-1A. The data set is classed as protein assay. A digest of the protocol: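 Human α1a, α1b and α1d cDNAs transiently expressed in COS-1 cells (DEAE-dextran); membranes harvested 72 h post-transfection. Competition versus 50 pM [125I]HEAT (final), 0.1 pM–10 μM test compound in half-log steps, in TNE buffer pH 7.4. Membrane protein 0.1 μg (α1a, α1b) or 2.6 μg (α1d); 1 h at 25 °C. Filtration, scintillation counting; Ki = IC50/(1 + [L]/Kd). Ratios are subtype Ki over α1a Ki.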

The target in data set [5] is Dihydropyridine-sensitive L-type Ca2+ channel (Rattus norvegicus, UniProt P22002+P27732+Q02485). The data set can be described thus: Inhibition of [3H]nitrendipine binding to Dihydropyridine-sensitive L-type [Ca2+] channel in rat cerebral cortex at 1 uM. The data set is classed as tissue-based. Particulars: probe [3H]nitrendipine. In outline: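 Rat cerebral cortex membranes as source of dihydropyridine-sensitive L-type Ca2+ channels; [3H]nitrendipine, 25 °C for 90 min, pH 7.4 Tris-HCl/NaCl/EDTA; 1 μM nifedipine for nonspecific binding. Percent inhibition at the single compound concentration given in each line; filtration, scintillation counting.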

Data set [6] deals with phenylalkylamine-sensitive L-type Ca2+ channel (Rattus norvegicus, UniProt P22002+P27732+Q02485). The data set can be described thus: Inhibition of [3H]nitrendipine binding to phenylalkylamine-sensitive [Ca2+] L-type channels in rat cerebral cortex at 1 uM. The data set is classed as tissue-based. Particulars: probe [3H]nitrendipine.
Data set [7] deals with Histamine H1 receptor (Cavia porcellus) (UniProt P31389). The data set can be described thus: Compound at 1 uM was tested for the inhibition of radioligand [3H]pyrilamine binding to peripheral histamine H1 receptor in guinea pig lung.
Data set [8] concerns the target T1, Serotonin 1 (5-HT1) receptor (Rattus norvegicus, UniProt P28564+P30940+P19327+P28565). The data set can be described thus: Binding affinity towards 5-hydroxytryptamine 1 receptor was determined in rat cerebral cortex using [3H]5-HT as radioligand. The format is tissue-based. In outline:
(§2)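 Rat cerebral cortex membranes incubated with [3H]5-HT for 10 min at 37 °C in 50 mM Tris-HCl, 150 mM NaCl, 5 mM EDTA, pH 7.4. Nonspecific binding defined with 10 μM 5-HT. Filtration, then liquid scintillation counting. Ki derived from IC50 by Cheng–Prusoff; mean of three independent experiments.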

Data set [9] deals with 5-hydroxytryptamine receptor 1A (Homo sapiens, UniProt P08908). The data set can be described thus: Binding affinity towards recombinant human Compound at 1 uM was tested for the inhibition of radioligand [3H]8-OH-DPAT binding to recombinant human 5-hydroxytryptamine 1A receptor was determined using [3H]8-OH-DPAT as radioligand. A digest of the protocol:
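Recombinant human 5-HT1A receptor expressed in CHO cell membranes. [3H]8-OH-DPAT binding for 60 min at 25 °C in Tris/NaCl/EDTA buffer, pH 7.4. Nonspecific binding defined with 10 μM metergoline. Percent inhibition measured at 1 μM test compound in duplicate; filtration and scintillation counting.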

Data set [10] deals with Alpha-2B adrenergic receptor (Rattus norvegicus, UniProt P19328). The data set can be described thus: Binding affinity towards rat alpha-2B adrenergic receptor was determined using [3H]yohimbine as radioligand. In outline:
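Membranes from rat kidney cortex; [3H]yohimbine binding at 25 °C for 30 min in 50 mM Tris-HCl, 150 mM NaCl, 5 mM EDTA, pH 7.4. Nonspecific binding defined with 10 μM phentolamine. Filtration, washes, scintillation counting. IC50 from nonlinear regression, Ki by Cheng–Prusoff, mean ± SEM of three independent experiments.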

For data set [11], the target named is T2, D(2) dopamine receptor (Homo sapiens, UniProt P14416). The data set can be described thus: Binding affinity towards recombinant human Dopamine receptor D2S was determined using [3H]spiperone as radioligand. A digest of the protocol: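 Recombinant human D2S in CHO cell membranes; [3H]spiperone incubated 120 min at 37 °C, buffer 50 mM Tris-HCl, 150 mM NaCl, 5 mM EDTA, pH 7.4; nonspecific with 10 μM haloperidol. Filtered, counted by scintillation. Ki via Cheng–Prusoff from fitted IC50, mean ± SEM of three experiments.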

The target of data set [12] is T2, D(2) dopamine receptor. The data set can be described thus: Binding affinity towards recombinant human Dopamine receptor D2L was determined using [3H]spiperone as radioligand. A digest of the protocol:
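CHO-expressed human D2L membranes; [3H]spiperone, 25 °C for 120 min, pH 7.4 Tris-HCl/NaCl/EDTA buffer; haloperidol (10 μM) for nonspecific binding. Filtration, scintillation counting. IC50 by nonlinear least squares fitting; Ki by Cheng–Prusoff; mean ± SEM, three independent experiments.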

In another data set the target is D(3) dopamine receptor (Homo sapiens, UniProt P35462). The data set can be described thus: Binding affinity towards recombinant human Dopamine receptor D3 was determined using [3H]spiperone as radioligand.
Data set [13] is filed under the species Rattus norvegicus. The data set can be described thus: Displacement of [3H]-idazoxan from imidazoline receptor I-2 of rat cerebral cortex. The format is tissue-based. Particulars: concentration not given here. In outline: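 Rat cerebral cortex membranes; [3H]idazoxan at 25 °C for 30 min in 50 mM Tris-HCl, 150 mM NaCl, 5 mM EDTA, pH 7.4; nonspecific binding with 1 μM idazoxan. Filtered, washed three to four times, scintillation counted; duplicate determinations.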
On the technique in general: Displacement assays read how much labelled ligand stays bound in the presence of the test substance.

The target of data set [14] is 5-hydroxytryptamine receptor 7 (Homo sapiens, UniProt P34969). The data set can be described thus: Binding affinity towards recombinant human 5-hydroxytryptamine 7 receptor was determined using [3H]LSD as radioligand. In outline: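 Membranes were from CHO cells expressing recombinant human 5-HT7. [3H]LSD binding was run for 120 min at 37 °C in 50 mM Tris-HCl, 150 mM NaCl, 5 mM EDTA, pH 7.4, with nonspecific binding set by 5 μM 5-HT. Filtration and scintillation counting followed. Ki came from IC50 by Cheng–Prusoff, mean ± SEM of three experiments.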

Data set [15] has as its target T1, Serotonin 1 (5-HT1) receptor. The data set can be described thus: Binding affinity towards central 5-hydroxytryptamine 1 receptor was determined in rat cerebral cortex using [3H]5-HT as radioligand. The format is tissue-based. A digest of the protocol:
as §2

The target in the next data set is Histamine H1 receptor (Cavia porcellus, UniProt P31389). The data set can be described thus: Binding affinity towards histamine H1 receptor was determined in guinea pig brain using [3H]pyrilamine as radioligand. In outline: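 Guinea pig brain membranes as source of central H1 receptors; [3H]pyrilamine, 25 °C for 60 min in 50 mM Tris-HCl, 150 mM NaCl, 5 mM EDTA, pH 7.4; nonspecific binding with 1 μM pyrilamine. Filtration, scintillation counting. Ki by Cheng–Prusoff from fitted IC50, mean ± SEM of three experiments.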
Histamine H1 receptor, sequence (P31389 whole entry): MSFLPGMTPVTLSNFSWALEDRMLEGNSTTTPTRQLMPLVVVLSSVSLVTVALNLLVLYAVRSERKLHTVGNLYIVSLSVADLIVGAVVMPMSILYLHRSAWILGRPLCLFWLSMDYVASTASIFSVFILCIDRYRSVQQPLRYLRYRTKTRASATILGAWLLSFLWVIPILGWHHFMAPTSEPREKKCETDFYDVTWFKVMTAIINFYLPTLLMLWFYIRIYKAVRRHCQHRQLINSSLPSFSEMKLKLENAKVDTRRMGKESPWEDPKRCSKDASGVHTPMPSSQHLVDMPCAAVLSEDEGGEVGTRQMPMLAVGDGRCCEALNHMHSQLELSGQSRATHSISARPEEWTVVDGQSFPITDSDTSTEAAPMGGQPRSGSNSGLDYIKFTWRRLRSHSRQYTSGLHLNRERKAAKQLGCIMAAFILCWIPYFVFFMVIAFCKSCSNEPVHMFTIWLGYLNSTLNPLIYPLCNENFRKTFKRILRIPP

Histamine H1 receptor (Cavia porcellus), sequence (P31389 whole entry): as above
T2 sequence (P14416 whole entry): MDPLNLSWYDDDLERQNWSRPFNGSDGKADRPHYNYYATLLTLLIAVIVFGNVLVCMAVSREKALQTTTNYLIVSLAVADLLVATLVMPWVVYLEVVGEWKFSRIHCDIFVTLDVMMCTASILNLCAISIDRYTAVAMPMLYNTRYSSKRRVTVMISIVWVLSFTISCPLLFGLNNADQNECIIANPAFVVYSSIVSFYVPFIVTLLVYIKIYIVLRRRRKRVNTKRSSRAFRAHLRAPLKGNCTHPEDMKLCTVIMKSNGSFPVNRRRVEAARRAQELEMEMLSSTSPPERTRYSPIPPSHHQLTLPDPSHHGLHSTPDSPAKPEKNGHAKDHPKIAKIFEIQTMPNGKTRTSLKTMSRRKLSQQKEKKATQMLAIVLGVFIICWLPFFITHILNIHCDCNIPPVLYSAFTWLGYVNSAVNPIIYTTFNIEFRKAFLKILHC
D(3) dopamine receptor, sequence (P35462 whole entry): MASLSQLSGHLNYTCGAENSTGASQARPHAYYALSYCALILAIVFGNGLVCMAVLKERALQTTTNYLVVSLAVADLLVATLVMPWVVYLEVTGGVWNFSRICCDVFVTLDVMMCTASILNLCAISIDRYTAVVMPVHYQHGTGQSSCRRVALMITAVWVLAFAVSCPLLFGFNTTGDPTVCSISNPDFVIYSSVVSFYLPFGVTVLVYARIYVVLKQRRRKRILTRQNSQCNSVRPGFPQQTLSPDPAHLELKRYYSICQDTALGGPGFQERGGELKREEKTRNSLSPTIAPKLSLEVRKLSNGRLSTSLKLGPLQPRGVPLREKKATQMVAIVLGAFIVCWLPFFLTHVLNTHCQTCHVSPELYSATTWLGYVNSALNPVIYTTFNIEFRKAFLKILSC
Alpha-2B adrenergic receptor, sequence (P19328 whole entry): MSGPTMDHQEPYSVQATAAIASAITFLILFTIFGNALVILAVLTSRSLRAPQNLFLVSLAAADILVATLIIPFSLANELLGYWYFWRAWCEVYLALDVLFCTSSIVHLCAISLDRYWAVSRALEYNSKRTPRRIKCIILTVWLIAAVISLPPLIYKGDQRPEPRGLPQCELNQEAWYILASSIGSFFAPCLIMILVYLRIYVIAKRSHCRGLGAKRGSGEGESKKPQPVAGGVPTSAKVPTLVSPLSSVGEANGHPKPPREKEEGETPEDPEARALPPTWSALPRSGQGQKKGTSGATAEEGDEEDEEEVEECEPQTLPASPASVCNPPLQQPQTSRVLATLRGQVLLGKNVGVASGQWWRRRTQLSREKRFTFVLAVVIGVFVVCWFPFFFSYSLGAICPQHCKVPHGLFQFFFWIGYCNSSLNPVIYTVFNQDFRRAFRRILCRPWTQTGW
5-hydroxytryptamine receptor 7, sequence (P34969 whole entry): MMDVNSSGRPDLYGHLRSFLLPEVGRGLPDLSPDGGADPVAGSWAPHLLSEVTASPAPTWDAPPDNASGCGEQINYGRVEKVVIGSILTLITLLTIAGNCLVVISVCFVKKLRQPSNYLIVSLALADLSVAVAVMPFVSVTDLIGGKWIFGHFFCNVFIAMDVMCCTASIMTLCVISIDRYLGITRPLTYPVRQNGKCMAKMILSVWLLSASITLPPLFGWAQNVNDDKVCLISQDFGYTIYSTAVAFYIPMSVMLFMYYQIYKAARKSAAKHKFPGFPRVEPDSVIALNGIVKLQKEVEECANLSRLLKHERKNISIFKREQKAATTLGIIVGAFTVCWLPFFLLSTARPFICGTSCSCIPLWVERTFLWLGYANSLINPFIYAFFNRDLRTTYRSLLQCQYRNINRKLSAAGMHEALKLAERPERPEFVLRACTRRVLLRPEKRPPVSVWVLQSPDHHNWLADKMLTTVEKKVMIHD
5-hydroxytryptamine receptor 1A, sequence (P08908 whole entry): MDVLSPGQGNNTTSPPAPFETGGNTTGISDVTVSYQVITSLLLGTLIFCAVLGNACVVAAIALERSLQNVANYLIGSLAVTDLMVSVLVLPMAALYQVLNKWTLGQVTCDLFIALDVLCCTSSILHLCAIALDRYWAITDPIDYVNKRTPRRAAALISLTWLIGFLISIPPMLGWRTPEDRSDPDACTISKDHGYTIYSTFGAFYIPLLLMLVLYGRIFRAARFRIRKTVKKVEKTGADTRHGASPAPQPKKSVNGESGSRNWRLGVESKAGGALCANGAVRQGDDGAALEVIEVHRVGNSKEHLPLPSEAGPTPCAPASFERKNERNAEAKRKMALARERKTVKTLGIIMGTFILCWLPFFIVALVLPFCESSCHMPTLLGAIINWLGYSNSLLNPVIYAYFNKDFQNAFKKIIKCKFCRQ

Consider `Cc1ccc(N2C(=O)c3ccc(C(=O)NC[C@H](O)CN4CCN(c5ccccc5OC(C)C)CC4)cc3C2=O)cc1`, for which the pKB in the data set listed under Rattus norvegicus [1] is 6.78; in the data set listed under Rattus norvegicus [2], 5.9. Besides, the Ratio in data set [3] is 7.6; in data set [4] it was greater than 5690.

In the case of `CC(C)Oc1ccccc1N1CCN(C[C@@H](O)CNC(=O)c2ccc3c(c2)C(=O)N(c2cccc(F)c2)C3=O)CC1`, the values for the inhibition at 1 µM in data set [5] and in data set [6] were 67% and 81%, respectively. In addition, the figures for the pKB in the data set filed under Rattus norvegicus [1] and in the data set listed under Rattus norvegicus [2] were 7.81 and 6.47, respectively. Further, the figures for the Ratio in data set [3] and in data set [4] were 22.6 and greater than 1960, respectively. This compound came in with an inhibition in data set [7] of 69%.

`CCOc1ccccc1OCCN[C@H](C)Cc1ccc(OC)c(S(N)(=O)=O)c1` [TAMSULOSIN]: the Ki was found to be 944 nM in data set [8]; 0.79 nM in data set [9]; 80 nM in data set [10]; 78 nM on D(2) dopamine receptor [11]; 13 nM at D(2) dopamine receptor [12]; 0.28 nM on D(3) dopamine receptor. Further, the inhibition constant (Ki) in data set [14] is 84 nM. Besides, the values for the inhibition at 1 µM in data set [5] and in data set [6] were 22% and 20%, respectively. The inhibition is 64% in the data set filed under Rattus norvegicus [13] and 7% in data set [7]. Besides, the results for the negative-log KB (pKB) in the data set filed under Rattus norvegicus [1] and in the data set listed under Rattus norvegicus [2] were 9.33 and 10.76, respectively.

Take `CC(C)Oc1ccccc1N1CCN(C[C@@H](O)CNC(=O)c2ccc3c(c2)C(=O)N(c2ccc(N(C)C)cc2)C3=O)CC1`: the Ki was 773 nM in [15]; 169 nM in [10]; 25 nM at D(2) dopamine receptor [11]; 23 nM on D(2) dopamine receptor [12]; 62 nM at D(3) dopamine receptor; 10 nM in data set [14]. The affinity at Histamine H1 receptor, expressed as Ki, was 38 nM. In addition, the pKB in the data set listed under Rattus norvegicus [1] came to 7.39; in the data set filed under Rattus norvegicus [2], 5.84. In addition, the figures for the Ratio in data set [3] and in data set [4] were 35.2 and greater than 6060, respectively. In addition, in data set [6], the inhibition at 1 µM was determined as 57%.

Take `COc1ccc(N2C(=O)c3ccc(C(=O)NCCCN4CCN(c5ccccc5OC(C)C)CC4)cc3C2=O)cc1`: the Ratio in [4] stood at 3280.

Consider `Cc1ccc(N2C(=O)c3ccc(C(=O)NCCCN4CCN(c5ccccc5OC(C)C)CC4)cc3C2=O)cc1`, for which the inhibition at 1 µM in [5] turned out to be 53%; in data set [6], 69%. For the same compound, the Ratio in data set [4] was greater than 12500.

For the compound `CC(C)Oc1ccccc1N1CCN(CCCNC(=O)c2ccc3c(c2)C(=O)N(c2cccc(F)c2)C3=O)CC1`, the inhibition at 1 µM worked out at 76% in data set [5] and 72% in [6]. Besides, the inhibition in the data set listed under Rattus norvegicus [13] was 66%; in data set [7], 75%. The Ratio in [4] turned out to be 1180.

Usually pKB stands for the negative decadic logarithm of the KB, by convention in mol/L. High values mean a low KB, low ones a high KB. The term inhibition denotes the change of the read-out against control, counted positive when it falls. One may read the Ki as a dissociation constant, usually derived from enzyme kinetics or from competition with a known ligand.
